Assay results published in ChEMBL document CHEMBL4138150, “Quinoline derivatives bearing pyrazole moiety: Synthesis and biological evaluation as possible antibacterial and antifungal agents” (2018).
≈ marks a conversion by molar mass, not a printed value.

Key:
Type in all cases: functional
[1] = system: Staphylococcus epidermidis; assay: Antimicrobial activity against Staphylococcus epidermidis RCMB 010024 assessed as diameter of zone inhibition at 5 mg/ml after 24 hrs by agar well diffusion assay; conditions: RCMB 010024, 24 h, read-out: DIZ
Outline: (§1)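 Agar well diffusion: 100 µL of 1 x10^8 CFU/mL bacteria was spread on nutrient agar. 10 mm wells received 100 µL of compound at 5 mg/mL in DMSO, or ampicillin or gentamycin standards at 1 mg/mL. DMSO served as negative control. Plates were incubated 24 h at 37 °C. Inhibition zone diameter (mm) was measured as the mean of triplicates.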

Shigella flexneri [2] = assay: Antimicrobial activity against Shigella flexneri RCMB 0100542 after overnight incubation by macro-tube dilution technique
Outline: (§2)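 Macro-tube twofold dilution following NCCLS guidance, run in nutrient broth. The first tube held 10 mg compound in 2.0 mL DMSO and was serially halved 1:1 into 1.0 mL broth through tube 14; tube 15 was the control. The inoculum was suspended to turbidity in 5.0 mL broth, 0.2 mL was diluted into 40 mL, and 1.0 mL was added per tube. Tubes were incubated overnight at 37 °C. MIC was the lowest concentration with no growth.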

Klebsiella pneumoniae [3] = assay: Antimicrobial activity against Klebsiella pneumoniae RCMB 010093 assessed as diameter of zone inhibition at 5 mg/ml after 24 hrs by agar well diffusion assay; conditions: RCMB 010093, 24 h, read-out: DIZ; outline: as §1
Aspergillus fumigatus [4] = assay: Antimicrobial activity against Aspergillus fumigatus RCMB 02564 assessed as diameter of zone inhibition at 5 mg/ml after 72 hrs by agar well diffusion assay; conditions: RCMB 02564, 72 h, read-out: DIZ
Outline: (§3)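 Fungi (1 x10^6 CFU/mL, 100 µL) were spread on Sabouraud dextrose agar. 10 mm wells were loaded with 100 µL of test solution at 5 mg/mL in DMSO, or amphotericin B standard at 1 mg/mL. A DMSO negative control was included. Plates were incubated 72 h at 28 °C. Inhibition zone diameter (mm) was recorded as the average of triplicate runs.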

Shigella flexneri [5] = assay: Antimicrobial activity against Shigella flexneri RCMB 0100542 assessed as diameter of zone inhibition at 5 mg/ml after 24 hrs by agar well diffusion assay; conditions: RCMB 0100542, 24 h, read-out: DIZ; outline: as §1
Klebsiella pneumoniae [6] = assay: Antimicrobial activity against Klebsiella pneumoniae RCMB 010093 after overnight incubation by macro-tube dilution technique; outline: as §2
Bacillus subtilis [7] = assay: Antimicrobial activity against Bacillus subtilis RCMB 010063 after overnight incubation by macro-tube dilution technique; outline: as §2
Proteus vulgaris [8] = assay: Potency index, ratio of Gentamycin IC50 to compound IC50 for Proteus vulgaris RCMB 010085
Bacillus subtilis [9] = assay: Antimicrobial activity against Bacillus subtilis RCMB 010063 assessed as diameter of zone inhibition at 5 mg/ml after 24 hrs by agar well diffusion assay; conditions: RCMB 010063, 24 h, read-out: DIZ; outline: as §1
Aspergillus fumigatus [10] = assay: Antimicrobial activity against Aspergillus fumigatus RCMB 02564 after 72 hrs by macro-tube dilution technique; conditions: RCMB 02564, 72 h
Outline: (§4)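 Twofold macro-tube dilution following NCCLS guidance, run in malt extract broth. 10 mg compound in 2.0 mL DMSO in tube 1 was serially diluted 1:1 through tube 14 into 1.0 mL broth; tube 15 was the control. Culture was suspended to turbidity in 5.0 mL broth, 0.2 mL was diluted into 40 mL, and 1.0 mL was added per tube. Incubation was 72 h at 30 °C. MIC was the lowest concentration with no growth.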

Candida albicans [11] = assay: Antimicrobial activity against Candida albicans RCMB 05035 assessed as diameter of zone inhibition at 5 mg/ml after 72 hrs by agar well diffusion assay; conditions: RCMB 05035, 72 h, read-out: DIZ; outline: as §3
Staphylococcus aureus [12] = assay: Antimicrobial activity against Staphylococcus aureus RCMB 010027 after overnight incubation by macro-tube dilution technique; outline: as §2
[13] = system: Staphylococcus epidermidis; assay: Antimicrobial activity against Staphylococcus epidermidis RCMB 010024 after overnight incubation by macro-tube dilution technique; outline: as §2
Candida albicans [14] = assay: Antimicrobial activity against Candida albicans RCMB 05035 after 72 hrs by macro-tube dilution technique; conditions: RCMB 05035, 72 h; outline: as §4
Aspergillus clavatus [15] = assay: Antimicrobial activity against Aspergillus clavatus RCMB 02593 assessed as diameter of zone inhibition at 5 mg/ml after 72 hrs by agar well diffusion assay; conditions: RCMB 02593, 72 h, read-out: DIZ; outline: as §3
Proteus vulgaris [16] = assay: Antimicrobial activity against Proteus vulgaris RCMB 010085 after overnight incubation by macro-tube dilution technique; outline: as §2
Proteus vulgaris [17] = assay: Antimicrobial activity against Proteus vulgaris RCMB 010085 assessed as diameter of zone inhibition at 5 mg/ml after 24 hrs by agar well diffusion assay; conditions: RCMB 010085, 24 h, read-out: DIZ; outline: as §1
Aspergillus clavatus [18] = assay: Antimicrobial activity against Aspergillus clavatus RCMB 02593 after 72 hrs by macro-tube dilution technique; conditions: RCMB 02593, 72 h; outline: as §4
Staphylococcus aureus [19] = assay: Antimicrobial activity against Staphylococcus aureus RCMB 010027 assessed as diameter of zone inhibition at 5 mg/ml after 24 hrs by agar well diffusion assay; conditions: RCMB 010027, 24 h, read-out: DIZ; outline: as §1

Compound | zone of inhibition at 5000 µg/mL [1] [mm] | MIC (Shigella flexneri [2]) [µg/mL] | zone of inhibition at 5000 µg/mL (Klebsiella pneumoniae [3]) [mm] | zone of inhibition at 5000 µg/mL (Aspergillus fumigatus [4]) [mm] | zone of inhibition at 5000 µg/mL (Shigella flexneri [5]) [mm] | MIC (Klebsiella pneumoniae [6]) [µg/mL] | MIC (Bacillus subtilis [7]) [µg/mL] | Ratio (Proteus vulgaris [8]) | zone of inhibition at 5000 µg/mL (Bacillus subtilis [9]) [mm] | MIC (Aspergillus fumigatus [10]) [µg/mL] | zone of inhibition at 5000 µg/mL (Candida albicans [11]) [mm] | MIC (Staphylococcus aureus [12]) [µg/mL] | MIC [13] [µg/mL] | MIC (Candida albicans [14]) [µg/mL] | zone of inhibition at 5000 µg/mL (Aspergillus clavatus [15]) [mm] | MIC (Proteus vulgaris [16]) [µg/mL] | zone of inhibition at 5000 µg/mL (Proteus vulgaris [17]) [mm] | MIC (Aspergillus clavatus [18]) [µg/mL] | zone of inhibition at 5000 µg/mL (Staphylococcus aureus [19]) [mm]
Clc1ccccc1C1CC(c2ccc(Oc3ccc4ccccc4n3)cc2)=NN1 (centres undefined) | 25.3 | 1.95 (≈ 4.88 µM) | 22.8 | 21.4 | 23.6 | 1.95 (≈ 4.88 µM) | 1.95 (≈ 4.88 µM) | 2 | 24.2 | 7.81 (≈ 19.5 µM) | 18.5 | 0.97 (≈ 2.43 µM) | 0.97 (≈ 2.43 µM) | 1.95 (≈ 4.88 µM) | 17.5 | 0.97 (≈ 2.43 µM) | 23.6 | 15.6 (≈ 39.1 µM) | 23.9
Cc1ccc(-c2nn(-c3ccccc3)cc2/C=N/Nc2ccc3ccccc3n2)cc1 | 20.7 | 7.81 (≈ 19.4 µM) | 17.6 | 20.5 | 18.3 | 7.81 (≈ 19.4 µM) | 0.49 (≈ 1.21 µM) | – | 22.4 | 0.98 (≈ 2.43 µM) | 22.1 | 1.95 (≈ 4.83 µM) | 0.98 (≈ 2.43 µM) | 0.49 (≈ 1.21 µM) | 18.3 | 31.2 (≈ 77.4 µM) | 16.2 | 7.81 (≈ 19.4 µM) | 20.3
Clc1ccc(-c2nn(-c3ccccc3)cc2/C=N/Nc2ccc3ccccc3n2)cc1 | 25.7 | 3.9 (≈ 9.2 µM) | 22.9 | 21.5 | 21.8 | 3.9 (≈ 9.2 µM) | 0.97 (≈ 2.29 µM) | – | 27.6 | 15.6 (≈ 36.9 µM) | 24.9 | 0.97 (≈ 2.29 µM) | 3.9 (≈ 9.2 µM) | 3.9 (≈ 9.2 µM) | 19.8 | 3.9 (≈ 9.2 µM) | 21.4 | 7.81 (≈ 18.4 µM) | 24.5
CCOC(=O)c1c(C)nn(-c2ccc3ccccc3n2)c1N | 17.3 | 15.6 (≈ 52.7 µM) | 15.9 | 16.3 | 16.8 | 31.2 (≈ 105 µM) | 1.95 (≈ 6.58 µM) | – | 20.2 | 31.2 (≈ 105 µM) | 19.8 | 1.95 (≈ 6.58 µM) | 15.6 (≈ 52.7 µM) | 1.95 (≈ 6.58 µM) | 18.6 | 125 (≈ 422 µM) | 13.6 | 3.9 (≈ 13.2 µM) | 20.3
Cc1nn(-c2ccc3ccccc3n2)c(N)c1C#N | 20.6 | 31.2 (≈ 125 µM) | 15.7 | 16.8 | 15.9 | 31.2 (≈ 125 µM) | 0.98 (≈ 3.93 µM) | – | 20.9 | 15.6 (≈ 62.7 µM) | 20.4 | 3.9 (≈ 15.6 µM) | 0.98 (≈ 3.93 µM) | 1.95 (≈ 7.82 µM) | 18.3 | 500 (≈ 2010 µM) | 11.6 | 7.8 (≈ 31.3 µM) | 19.2
C(=N\Nc1ccc2ccccc2n1)/c1cn(-c2ccccc2)nc1-c1ccccc1 | 23.4 | 7.81 (≈ 20.1 µM) | 21.2 | 17.5 | 20.1 | 3.9 (≈ 10 µM) | 1.97 (≈ 5.06 µM) | – | 23.2 | 7.81 (≈ 20.1 µM) | 19.6 | 3.9 (≈ 10 µM) | 3.9 (≈ 10 µM) | 7.81 (≈ 20.1 µM) | 18.4 | 7.81 (≈ 20.1 µM) | 20.2 | 15.6 (≈ 40.1 µM) | 22.2
